Experimental data as given in ChEMBL document CHEMBL3351861, “New synthetic sulfone derivatives inhibit growth, adhesion and the leucine arylamidase APE2 gene expression of Candida albicans in vitro” (2015).

What was measured:
Candida albicans [1] = experiment: Reduction in APE2 gene expression in compound pre-treated Candida albicans CAI4 expressing delta-cph1/delta-efg1 (EFG1) gene grown under YEPD medium at 16 ug/ml pre-treated for 2 hrs measured after 18 hrs by RT-PCR method; type: functional
In short: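 Blastoconidia from YEPD (10^4 cfu/ml) are washed and exposed 2 h to 16 µg/ml sulfone in YEPD. They are then washed and regrown 18 h at 30°C in YEPD before RNA extraction. Real-time RT-PCR uses SYBR Green with 250 nM primers and 60 ng cDNA: 95°C 15 min, then 45 cycles of 94°C 15 s and 60°C 1 min, plus a dissociation curve. APE2 is normalized to ACT1 by 2^-ΔΔCt with strain 90028 as calibrator; three experiments.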

Candida albicans [2] = experiment: Reduction in APE2 gene expression in compound pre-treated Candida albicans CAI4 expressing delta-cph1 gene grown on human Caco2 cells monolayer at 16 ug/ml pre-treated for 2 hrs measured after 18 hrs by RT-PCR method; type: functional, Caco-2
In short: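 Blastoconidia are pre-incubated 2 h with 16 µg/ml sulfone in RPMI. They are then washed, resuspended in RPMI and placed on Caco-2 monolayers at 37°C, with RNA taken at 6 or 18 h. Real-time RT-PCR uses SYBR Green with 250 nM primers and 60 ng cDNA: 95°C 15 min, then 45 cycles of 94°C 15 s and 60°C 1 min, plus a melt curve. APE2 is normalized to ACT1 by 2^-ΔΔCt with 90028 as calibrator; three experiments.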

## NNc1ccc(S(=O)(=O)C(Cl)(Br)Br)cc1[N+](=O)[O-]
Candida albicans [1]
  ΔCt: 3.3
Candida albicans [2]
  fold change (FC): 4.05
